These results are taken from ChEMBL document CHEMBL3112531, “Synthesis and evaluation of 4-(2-pyrimidinylamino) benzamides inhibitors of hedgehog signaling pathway” (Bioorg Med Chem Lett, 2014).

The structures appear in SMILES notation.

Series [1] can be described thus: Oral bioavailability in Sprague-Dawley rat at 5 mg/kg. The format is ADME, organism-based. The conditions noted are these: in vivo. Put shortly:
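Oral dosing of SD rats at 5 mg/kg in 0.5% HPMC + 0.3% Tween-80 (pH 2.8), with blood samples n = 3, alongside iv dosing at 1 mg/kg in 5% DMA + 5% Tween-80. Plasma concentration–time data were analysed noncompartmentally.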

Series [2] in a line: Half life in Sprague-Dawley rat at 5 mg/kg, po. The format is ADME, organism-based. Further details: dose 5 mg/kg, route oral. Conditions: in vivo. Put shortly: (§1)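 SD rats dosed orally at 5 mg/kg in 0.5% HPMC + 0.3% Tween-80 (pH 2.8). Blood samples (n = 3) were centrifuged at 4000 rpm for 5 min at 4 °C. Plasma concentration–time data were analysed noncompartmentally.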
Series [3] can be described thus: Mean residence time (0 to t) in Sprague-Dawley rat at 5 mg/kg, po. Format: ADME, organism-based. Further details: dose 5 mg/kg, route oral. The conditions noted are these: in vivo. In a few lines: as §1
The nature of series [4]: Clearance in Sprague-Dawley rat at 5 mg/kg, po. The conditions noted are these: in vivo. Format: ADME, organism-based. The arrangement: dose 5 mg/kg, route oral. Put shortly: as §1
The test system of series [5] is Rattus norvegicus. Put plainly: Volume of distribution at steady state in Sprague-Dawley rat at 5 mg/kg, po. The format is ADME, organism-based. Conditions: in vivo. The arrangement: dose 5 mg/kg, route oral. In a few lines:
as §1

A short description of series [6]: AUC in Sprague-Dawley rat at 5 mg/kg, po. The conditions noted are these: plasma. Further details: dose 5 mg/kg, route oral. Format: ADME, organism-based. In a few lines:
as §1

Series [7] can be described thus: Cmax in Sprague-Dawley rat at 5 mg/kg, po. The format is ADME, organism-based. The arrangement: dose 5 mg/kg, route oral. The conditions noted are these: in vivo. In a few lines:
as §1

The nature of series [8]: Half life in Sprague-Dawley rat at 1 mg/kg, iv. Conditions: in vivo. Format: ADME, organism-based. The arrangement: dose 1 mg/kg, route intravenous. Put shortly:
(§2)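 SD rats given a single 1 mg/kg iv dose in 5% DMA + 5% Tween-80. Plasma concentration–time data were analysed by a noncompartmental approach.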

Series [9] has as its system Rattus norvegicus. Put plainly: Mean residence time (0 to t) in Sprague-Dawley rat at 1 mg/kg, iv. The format is ADME, organism-based. Further details: dose 1 mg/kg, route intravenous. Conditions: in vivo. Put shortly:
as §2

Series [10] concerns Rattus norvegicus. Put plainly: Volume of distribution at steady state in Sprague-Dawley rat at 1 mg/kg, iv. Format: ADME, organism-based. Further details: dose 1 mg/kg, route intravenous. Conditions: in vivo. Put shortly: as §2
A short description of series [11]: AUC in Sprague-Dawley rat at 1 mg/kg, iv. Format: ADME, organism-based. Further details: dose 1 mg/kg, route intravenous. The conditions noted are these: plasma. In a few lines:
as §2

Series [12] can be described thus: Cmax in Sprague-Dawley rat at 1 mg/kg, iv. The format is ADME, organism-based. Further details: dose 1 mg/kg, route intravenous. The conditions noted are these: in vivo. In a few lines: as §2
The nature of series [13]: Ratio of GDC-0449 IC50 to compound IC50 for hedgehog signaling pathway in mouse NIH/3T3 cells by Gli1-luciferase reporter gene assay. Format: cell-based. For orientation: A reporter such as luciferase makes a cellular process visible.
A short description of series [14]: Inhibition of hedgehog signaling pathway in mouse NIH/3T3 cells by Gli1-luciferase reporter gene assay. The format is cell-based. The conditions noted are these: NIH3T3.

In general, bioavailability refers to dose-corrected exposure relative to a reference, in per cent. The low end stands for poor availability, the high end for good availability. A word on the half-life: it is how long it takes for the measured level to halve. Usually MRT last stands for a mean duration of stay, worked out from the concentration-time curve. As usually defined, the CL/F is the apparent clearance, not corrected for the fraction that reaches the circulation. As usually defined, the AUC is concentration integrated over time. One may read the Cmax as the maximum level reached in the sampled fluid or tissue. As a reminder, the MRT is a mean duration of stay, worked out from the concentration-time curve. As usually defined, the IC50 is the point on the concentration scale where inhibition reaches its midpoint. High values mean a need for much substance, low ones inhibition by little substance. In turn, `Cc1ccc(CN2CCOCC2)cc1NC(=O)c1ccc(Nc2ncc(C)c(-c3ccc(OC(F)(F)F)cc3)n2)cc1` yielded a bioavailability in series [1] of 46.3%. The half-life in series [2] was 5.8 h; in series [8], 7.2 h. In series [3], this compound registered a mean residence time (MRT last) of 6.6 h. The compound further returned a CL/F in [4] of 32.8 mL/min/kg. The Vdss with Rattus norvegicus [5] stood at 16.3 L/kg; in the series with Rattus norvegicus [10], 7.4 L/kg. Besides, the AUC stood at 2400 ng·h/mL in [6] and 1300 ng·h/mL in series [11]. The Cmax was 280 ng/mL in [7] and 1200 ng/mL in [12]. In the series with Rattus norvegicus [9], this compound displayed an MRT of 4.1 h. Moreover, the Ratio IC50 in [13] worked out at 7. The same compound came in with an IC50 in series [14] of 0.53 nM.
